# Bioassay records from PubChem BioAssay.
# Compounds with a hit are over-represented: about 4.8% of the library has one in this group of screens.
# PAFAH1B2 inh: PAFAH1B2 (human) inhibition. P68402. recombinant PAFAH1B2, FP-rhodamine activity probe, fluorescence polarization. inhibition, % at 3.39 µM. hit rate 1.2% among 340,000;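 active = inhibition above the mean of all tested compounds plus 3 SD, cut at about 24% in these data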;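 note: 0% = enzyme with DMSO and 100% = wells lacking PAFAH1B2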
# NR3A LBD binder: NR3A (human) ligand-binding domain modulation | hit rate 2.5% among 340,000 | Tm shift relative to glycine control, % at 25 µM | NR3A LBD differential scanning fluorimetry, Tm shift; 0% = protein alone, 100% = glycine-bound protein;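 active = melting temperature shift of at least 10% of the positive control shift, at one fixed dose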
# UCH37 DUB inh: human UCH37 deubiquitinating enzyme inhibition; purified proteasome/UCH37, Ub-AMC cleavage fluorescence; inhibition, % (test concentration not listed); hit rate 0.33% among 330,000;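 active = mean inhibition over replicate wells above about 20%, limit read from the data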;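 note: 0% = compound-free wells with enzyme and 100% = wells lacking proteasome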
#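 Schedule: 30 min plus 25 min, room temperature / Material: human UCH37 within purified proteasomes / Technique: AMC fluorescence intensity at 355/460 nm / Buffer or medium: pH 7.4 Tris-HCl (50 mM) with ovalbumin, ATP-MgCl2, DTT / Controls: wells without proteasome as full block, compound-free enzyme plus substrate as uninhibited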
# pPAFAH FP inh: pPAFAH (human) enzyme inhibition; Q13093; recombinant pPAFAH, FP-rhodamine probe fluorescence polarization; inhibition, % at 3.39 µM; hit rate 1.5% among 330,000;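 active = inhibition above the mean inhibition across the screen plus 3 SD, cut at about 25% in these data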;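 note: inhibitors block binding of the rhodamine activity-based probe so polarization drops; 0% = enzyme with DMSO and 100% = wells lacking pPAFAH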
# Target sequence (Q13093 whole entry, looked up): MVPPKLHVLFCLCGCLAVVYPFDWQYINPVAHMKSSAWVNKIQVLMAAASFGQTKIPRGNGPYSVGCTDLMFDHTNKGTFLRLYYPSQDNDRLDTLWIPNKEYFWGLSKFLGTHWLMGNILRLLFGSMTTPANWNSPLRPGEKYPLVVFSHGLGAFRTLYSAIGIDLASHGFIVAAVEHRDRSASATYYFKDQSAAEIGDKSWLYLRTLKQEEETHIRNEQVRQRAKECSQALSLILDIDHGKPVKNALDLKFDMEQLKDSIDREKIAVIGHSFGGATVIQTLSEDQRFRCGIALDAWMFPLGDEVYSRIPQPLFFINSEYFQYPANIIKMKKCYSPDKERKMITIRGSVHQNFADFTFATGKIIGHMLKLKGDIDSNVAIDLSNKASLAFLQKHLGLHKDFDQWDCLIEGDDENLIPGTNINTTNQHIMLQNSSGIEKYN
# PAFAH1B3 FP inh: inhibitors of human PAFAH1B3; recombinant PAFAH1B3, FP-rhodamine probe, fluorescence polarization; inhibition, % at 3.39 µM; hit rate 0.28% among 340,000;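 active = inhibition above the screen-wide average of all tested compounds plus 3 SD, cut at about 25% in these data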;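 note: 0% = enzyme with DMSO only and 100% = wells lacking PAFAH1B3 protein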
# PAFAH2 FP inh: PAFAH2 (human) inhibition; recombinant PAFAH2, FP-rhodamine activity probe, fluorescence polarization; inhibition, % at 3.39 µM; hit rate 0.99% among 340,000;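 active = inhibition above the mean over all tested compounds plus 3 SD, cut at about 30% in these data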;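 note: inhibitors block probe labeling of enzyme so polarization drops; 0% = enzyme with DMSO and 100% = wells lacking PAFAH2 protein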
# PAFAH1B3 conf FP: PAFAH1B3 (human) inhibition, confirmed; shares compounds with PAFAH1B3 FP inh; inhibition, % at 3.39 µM; recombinant PAFAH1B3, FP-Rh activity-based probe, fluorescence polarization; hit rate 30% among 390;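 active = average inhibition over triplicate runs above the hit cutoff set in the earlier primary screen, cut at about 25% in these data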;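 note: 0% = enzyme with DMSO and 100% = wells lacking PAFAH1B3 protein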
# * = called active by the depositor; i = inactive; x = not tested or not shown; ! = a repeat was not active.
SMILES,PAFAH1B2 inh,NR3A LBD binder,UCH37 DUB inh,pPAFAH FP inh,PAFAH1B3 FP inh,PAFAH2 FP inh,PAFAH1B3 conf FP
COc1ccc(C2/C(=C(\O)c3ccc4c(c3)OCCO4)C(=O)C(=O)N2CCCn2ccnc2)cc1 (centres undefined),0,3,13,1,4,3,x
Cc1nn(-c2ccccc2)c(C)c1C=NNC(=O)CSc1nnc(SCc2ccc(Cl)cc2)s1,x,x,6,x,x,x,x
CCCNC(=O)c1ccc2c(=O)c(O)c(-c3ccc(C)cc3)[nH]c2c1,10,-7,-45,15,27*,-20,6
CC(=NNC(=O)Cc1cccn1C)c1cccs1,x,x,6,x,x,x,x
CCOC(=O)c1c(C)oc2c1c(C=NCc1ccccn1)c(O)c1ccccc12,13,-2,3,x,56*,16,17
CCc1ccc(O)c(N=Cc2ccccc2O)c1,2,-5,4,13,6,9,x
O=S(=O)(Nc1c(S(=O)(=O)c2ccccc2)c2nc3ccccc3nc2n1C1CCCCC1)c1ccccc1,21,-2,i,20,60*,10,9
O=S(=O)(c1ccccc1)N1CCC(=NO)CC1,8,0,1,-1,10,10,x
CC(=O)c1ccc(NS(=O)(=O)c2ccc([N+](=O)[O-])cc2)cc1,4,-3,x,x,0,1,x
O=C(O)[C@@H]1[C@H]2C[C@H]3c4[nH]c5ccccc5c4CCN3C[C@@H]2CC[C@@H]1O,17,1,-2,8,28*,6,24
Cc1cc2c(N=O)c(NO)ccc2[nH]1,21,-2,7,10,44*,9,35*
O=C(CCl)Nc1c(C(=O)Nc2ccc3c(c2)OCCO3)oc2ccccc12,1,-2,0,14,26*,6,30*
COc1cc(C2Nc3cc(Cl)c(S(N)(=O)=O)cc3S(=O)(=O)N2)cc(OC)c1OC (centres undefined),2,1,-2,0,9,6,x
COc1ccc(-n2c(SCC(=O)N3CCOCC3)nc(O)cc2=O)cc1,3,-1,-1,x,1,-2,x
Cc1cc(C(=O)N/N=C/c2cc(N=Nc3ccccc3)ccc2O)n[nH]1,6,8,x,14,29*,-17,18
O=C(O)c1ccc(NC2=C(Cl)C(=O)c3ccccc3C2=O)cc1,12,-2,16,-2,33*,12,23
CN(C)C=Nn1cnc2ccccc2c1=O,x,x,1,x,x,x,x
COC(=O)/C=C/c1ccc2c(c1)OCO2,1,0,-29,-6,0,-5,x
COCC(=O)OC1CCn2c1nc1c2C(=O)C(C)=C(NC(C)=O)C1=O (centres undefined),21,1,x,x,69*,26,55*
O=C(NN=Cc1ccc(O)cc1)c1cc(C23CC4CC(CC(C4)C2)C3)[nH]n1,x,x,-1,x,x,x,x
COc1cc(C(=O)N/N=C/c2ccc3c(c2)c2ccccc2n3C)ccc1O,14,38*,x,x,41*,-19,16
Cn1c(-c2ccsc2)c(-c2cccs2)c2cc(-c3ccc4[nH]ccc4c3)ccc21,0,10,x,15,5,10,x
CCN(CC)CCc1nc(-c2ccccc2)no1,1,2,2,0,29*,0,34*
Cc1cccc(Cn2nnc3c2C(=O)c2ccccc2C3=O)c1,10,1,5,1,30*,7,9
O=C(O)c1ccccc1Nc1ccc([N+](=O)[O-])cc1C(=O)O,1,2,x,1,43*,1,11
SMILES,PAFAH1B2 inh,NR3A LBD binder,UCH37 DUB inh,pPAFAH FP inh,PAFAH1B3 FP inh,PAFAH2 FP inh,PAFAH1B3 conf FP
N#Cc1c(NC(=O)c2ccc(Br)o2)n(-c2ccccc2)c2nc3ccccc3nc12,17,-3,-70,7,65*,16,48*
COc1ccc(O)c(C=NNc2nc(Nc3ccccc3)nc(-n3nc(C)cc3C)n2)c1,x,x,2,x,x,x,x
CC(=NNC(=O)CNC(=O)c1ccc(Br)cc1)c1ccco1,x,x,0,x,x,x,x
CCCC[n+]1c2ccccc2cc2ccccc21,7,22*,x,3,27*,3,35*
CCN(CC)c1ccc(C=NO)cc1,x,x,2,x,x,x,x
CC(=NOC(=O)c1ccc(C)cc1)c1ccc(N2C(=O)C3CCCCC3C2=O)cc1 (centres undefined),x,x,0,x,x,x,x
COc1ccccc1C=NNC(=O)c1ccc(Br)cc1,x,x,2,x,x,x,x
O=C(COC(=O)/C=C/c1ccc(Cl)cc1)NCCC1=CCCCC1,3,0,3,5,12,16,x
C[C@@H]1CC=C[C@H]2[C@H]1C(=O)N(Cc1ccccc1)[C@H]2c1ccc(-c2ccc(N(C)C)cc2)cc1F,-2,1,-23,4,2,-9,x
Clc1cccc2sc(N3CCOCC3)nc12,20,-1,2,2,30*,-18,7
CC(C)NCC(O)(c1ccc(Cl)cc1)c1ccc(Cl)cc1,6,0,3,1,29*,-5,7
Cc1ccc(C(=O)O/N=C\c2ccc(N3CCCCC3)c([N+](=O)[O-])c2)cc1,-2,-1,x,7,2,1,x
COCCNC(=O)/C(C#N)=C/c1ccc(OC(=O)c2cccs2)c(OC)c1,1,-1,2,x,26*,3,12
NNC(=O)/C(=N/Nc1ccccc1)S(=O)(=O)c1ccc(Cl)cc1,3,-4,x,12,40*,-4,37*
O=C1C(Cl)=C(Nc2ccccc2)C(=O)c2ccccc21,11,1,6,4,26*,15,20
ON=C1c2ccccc2-c2ccccc21,2,0,3,1,35*,2,28*
C[n+]1c2cc(N)ccc2cc2ccc(N)cc21,13,-14,x,x,33*,18,28*!
Oc1oc(-c2cccc3ccccc23)nc1C=Nc1nccs1,x,x,9,x,x,x,x
CCOC(=O)/C(=C\C=C1/Sc2ccccc2N1CC)C(C)=O,0,-4,15,2,1,-4,x
NC(=O)NN=Cc1ccc(N2CCOCC2)s1,x,x,-2,x,x,x,x
COc1ccc(CCNC(=O)CC(C)=NNC(=O)Cc2cccc3ccccc23)cc1OC,x,x,1,x,x,x,x
CC(=O)NC(c1cccs1)c1cc(F)c2cccnc2c1O (centres undefined),1,2,-3,4,14,6,x
O=C(COC(=O)c1ccc2ccccc2n1)NCc1ccccc1,4,5,1,20,47*,-6,6
CC(=O)N1CCN(c2ccccc2NC(=O)COc2ccc(Br)cc2)CC1,5,-14,6,5,0,7,x
CSc1ccc(C=NNC(=O)c2cc(O)cc(O)c2)cc1,x,x,-1,x,x,x,x
CC1=CC(C)(C)NC(=S)N1c1cccc2cc(S(=O)(=O)O)ccc12,11,3,-2,23,29*,12,24
NNc1nccc(Nc2ccccc2C(=O)O)n1,18,-2,0,9,28*,25,12
